Assay results published in PubChem BioAssay AID1496 (Sanford-Burnham Center for Chemical Genomics, 2009).
“And” between values parts separate entries of the source, which are not always exact repeats. Identical values can stand only once. Hit rate of the full screen: of about 220,000 compounds, about 990 (0.45%) were called active. This is one part of a sample in which actives are shown more often than they occur.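 Rule for the calls: active = inhibition over about 50% at 20 µM in the single-dose screen (limit read from the data); inactive = the rest.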 Some structures have more than one record in an assay (separate samples or runs), and their calls can disagree.

The molecules below were run against Runt-related transcription factor 1 (Homo sapiens) + Core-binding factor subunit beta (Homo sapiens) (UniProt Q01196+Q13951) (assay: inhibitors of RUNX1 Runt–CBFb binding, primary screen, biochemical, FRET, Cerulean-Runt, Venus-CBFb, uHTS (AID 1496;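 note: 0% = DMSO wells and 100% = excess unlabeled CBFb competitor control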)). Conditions: Cerulean-Runt/Venus-CBFb FRET ratio 530/480, 1 h; at 20 µM; stronger effect = higher value.
Chain of Runt-related transcription factor 1 (Homo sapiens) + Core-binding factor subunit beta (Homo sapiens) (Q01196 whole entry, looked up, the tested form may be a part): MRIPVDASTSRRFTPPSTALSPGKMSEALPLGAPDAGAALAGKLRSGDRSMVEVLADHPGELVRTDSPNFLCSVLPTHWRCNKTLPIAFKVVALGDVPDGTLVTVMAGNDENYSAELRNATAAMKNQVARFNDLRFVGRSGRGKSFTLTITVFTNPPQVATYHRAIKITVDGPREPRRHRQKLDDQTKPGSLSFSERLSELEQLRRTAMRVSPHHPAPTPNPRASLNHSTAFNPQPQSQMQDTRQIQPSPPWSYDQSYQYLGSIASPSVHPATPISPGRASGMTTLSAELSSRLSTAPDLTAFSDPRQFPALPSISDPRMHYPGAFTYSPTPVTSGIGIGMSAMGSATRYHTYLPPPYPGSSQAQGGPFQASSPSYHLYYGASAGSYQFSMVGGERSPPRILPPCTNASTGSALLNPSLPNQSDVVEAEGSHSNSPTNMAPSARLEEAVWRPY
Chain of Runt-related transcription factor 1 (Homo sapiens) + Core-binding factor subunit beta (Homo sapiens) (Q13951 whole entry, looked up, the tested form may be a part): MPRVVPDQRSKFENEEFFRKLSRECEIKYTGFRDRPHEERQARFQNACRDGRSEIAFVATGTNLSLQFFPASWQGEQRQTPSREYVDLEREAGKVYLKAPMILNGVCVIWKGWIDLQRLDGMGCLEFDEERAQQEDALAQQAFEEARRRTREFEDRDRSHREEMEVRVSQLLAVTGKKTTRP
In short: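 Assay system: Cerulean-Runt domain fusion protein, energy donor; Signal: fluorescence energy transfer, 422 nm excitation, 530/480 nm emission; Timing: 1 h compound exposure, room temperature; Control set: unlabeled CBFb; Medium: Tris buffer pH 7.5 with salts and BSA; Compound: single test concentration of 20 µM, 1% DMSO final; Probe or stimulus: Venus-CBFb 100 nM.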

SMILES	inhibition
O=C1c2ccccc2S(=O)(=O)N1CC(O)Cn1c2ccccc2c2ccccc21 (stereo not drawn)	-0.7% (inactive)
N/C(=N\OC(=O)Nc1ccccc1)c1ccno1	0.1% (inactive)
COc1ccc(Nc2cc(=O)n(-c3ccccc3)c3c2c(=O)n(C)c(=O)n3C)cc1	-0.7% (inactive)
COc1cccc2sc(NNC(=O)c3nc4ccccc4s3)nc12	32.7% (inactive)
CCOc1ccc(/C=N/NC(=O)CSc2ccccn2)cc1O	2.9% (inactive)
O=C(NC(c1ccccc1)c1ccccc1)N1CCN(CCO)CC1	-1.2% (inactive)
C=CCSc1nnc(NC(=O)c2ccc(NC(C)=O)cc2)s1	0% (inactive)
O=C(O)CCc1cccnc1	-0.7% (inactive)
CCOc1cccc(/C=N/NC(=S)NCCN2CCOCC2)c1O	-15.6% (inactive)
O=C(CSc1ccc(-c2ccco2)nn1)NCc1ccc2c(c1)OCO2	16.4% (inactive)
COc1ccc2[nH]c(=S)cc(C)c2c1	30.9% (inactive)
O=C(CNCc1cccs1)Nc1cc(S(=O)(=O)N2CCCC2)ccc1Cl	4.6% (inactive)
S=C(c1ccc(-c2ccccc2)o1)N1CCCCC1	21% (inactive)
Cc1ccc2nc(NCCCNC(=O)c3cnccn3)c(C#N)cc2c1	21.2% (inactive)
CCOC(=O)N1CCN(C(=O)c2cc3c(ccc4ccccc43)oc2=O)CC1	2.5% (inactive)
COCCCNC(=S)NC(=O)c1ccc([N+](=O)[O-])cc1	4.5% (inactive)
C=CCNC(=S)NNC(=O)c1cc(Cl)ccc1OC	0.2% (inactive)
O=c1c2cc(-c3ccccc3)sc2nc2n1N=C(c1cccs1)CS2	-2.4% (inactive)
CCn1c(SCC(=O)N/N=C/c2ccncc2)nc2ccccc21	-0.7% (inactive)
Cc1ccc(NS(=O)(=O)c2ccc(N/N=C/c3ccccc3OCC(=O)O)c([N+](=O)[O-])c2)c(C)c1	-12.7% (inactive)
COC(=O)Cn1c(=NC(=O)c2cc(OC)c(OC)c(OC)c2)sc2cc(OC)ccc21	-1.4% (inactive)

SMILES	inhibition
Cc1ccc(-n2c(=O)c(C#N)cc3c(=O)n4ccccc4nc32)cc1C	19.9% (inactive)
CC(=O)Nc1nc2c(s1)C(=O)NCC(C)(C)C2	1% (inactive)
CCc1cccc2c(C=C(C#N)C#N)cn(CC(=O)N3CCCCC3)c12	91.4% (active)
COc1ccc(/C=N/NS(=O)(=O)c2ccc(NC(C)=O)cc2)cc1	0.8% (inactive)
COC(=O)c1ccc(C(=O)OC)c(NC(=S)N2CCCCC2)c1	54% (active)
CCOC(=O)c1c(NC(=S)Nc2ccccc2C)sc2c1CCC2	10.3% (inactive)
CCOC(=O)C1CCN(C(=O)Cn2cc(C#N)c3ccccc32)CC1	0.6% (inactive)
CCOC(=O)c1c(NC(=S)Nc2ccccc2)sc2c1CCN(C)C2	66.5% (active)
COc1ccc2oc(=O)c(C(=O)O)cc2c1	3.3% (inactive)
NCCCCCC(=O)N/N=C/c1ccc2nccnc2c1	0.4% (inactive)
Cc1ccc(S(=O)(=O)c2c(N)n(C)c3nc4ccccc4nc23)cc1	7.1% (inactive)
COC(=O)C1=CN(C)C=C(C(=O)OC)C1c1ccc(Cl)cc1Cl	110% (active)
O=C(NCc1ccco1)C1CCCN(S(=O)(=O)c2ccccc2)C1 (stereo not drawn)	-0.1% (inactive)
NC(=O)c1c(NC(=O)CSc2nc(N)cc(=O)[nH]2)sc2c1CCCC2	0.4% (inactive)
CCOC(=O)c1ccc(NC(=O)c2nc[nH]c2C(=O)N[C@@H](CCCCNC(=O)OC(C)(C)C)C(=O)OC(C)(C)C)cc1	-5.6% (inactive)
Cc1ccc(-n2c(N)c(C(=O)N3CCOCC3)sc2=S)c(C)c1	40.6% (inactive)
COC(=O)c1ccc(C(=O)OC)c(NC(=S)N2CCN(c3ccc(F)cc3)CC2)c1	8.1% (inactive)
CC(C)Oc1ccc(/C=C(\NC(=O)/C=C/c2ccco2)C(=O)NCCc2nc3ccccc3[nH]2)cc1	89.5% (active)
COc1ccccc1C1CCN(c2ccc([N+](=O)[O-])cn2)CC1	0.4% (inactive)
COc1c(O)ccc2c1CN1CCc3cc4c(cc3C1C2)OCO4 (stereo not drawn)	66.6% (active)
Cc1ccc(-c2cn3cc([N+](=O)[O-])ccc3n2)cc1	67.1% (active)

SMILES	inhibition
COC(=O)c1cc(NC(=O)c2cc(C(C)(C)C)nn2Cc2cccc(C)c2)ccc1N1CCOCC1	-4% (inactive)
Cc1ccc(C(=O)Nc2cccc3ncccc23)cc1[N+](=O)[O-]	-0.8% (inactive)
Cn1nc(C(F)(F)F)c(-c2ccc(F)cc2)c1NC(=O)CSCC(=O)O	3.4% (inactive)
COC(=O)Cc1cc(=O)oc2c(C)c(O)ccc12	19.3% (inactive)
CCN1C(=O)/C(=C2/Sc3ccccc3N2CCCS(=O)(=O)O)SC1=S	44.8% (inactive) and 56.4% (active)
Cc1cccc(N2C(=O)CC(SC(N)=Nc3ccccc3)C2=O)c1 (stereo not drawn)	-1.7% (inactive)
COc1ccc(N2CCN(C(=O)CSc3nc4cc(OC)c(OC)cc4cc3C#N)CC2)cc1	12.5% (inactive)
CCN(CC)C(=O)Oc1ccc(Br)cc1C(=O)Nc1ccc(F)c(Cl)c1	0.6% (inactive)
CCCNC(=O)c1c(N)n(-c2ccc(S(N)(=O)=O)cc2)c2nc3ccccc3nc12	33% (inactive)
CCOC(=O)Cc1csc(NC(=O)COc2ccc3c(C)cc(=O)oc3c2)n1	1.8% (inactive)
Cc1noc(C)c1COC(=O)COc1ccc(-c2ccccc2)cc1	-2.6% (inactive)
COc1ccc2nc(N3CCCC(O)C3)c(C#N)cc2c1 (stereo not drawn)	81.1% (active)
Cc1ccc(S(=O)(=O)N(C)C)cc1NC(=O)COC(=O)C1COc2ccccc2O1 (stereo not drawn)	-0.2% (inactive)
CC(=O)Nc1cc2ccc(OC(C)=O)cc2oc1=O	86.5% (active)
O=C1[C@@H]2C(c3cccnc3)=NO[C@@H]2C(=O)N1c1ccc(Cl)cc1Cl	9% (inactive)
CN(C)S(=O)(=O)c1ccc(Cl)c(NC(=O)COC(=O)CC(NC(N)=O)c2ccc(Cl)cc2)c1 (stereo not drawn)	-1.9% (inactive)
Fc1cc(F)c2nc(Nc3nc4c(F)cccc4s3)sc2c1	0.3% (inactive)
COc1ccc(CCNC(=O)Cn2c(=O)n(CC3CCCO3)c(=O)c3ccccc32)cc1OC (stereo not drawn)	-0.8% (inactive)
CCCS(=O)(=O)N1CCCC(C(=O)NCc2ccco2)C1 (stereo not drawn)	71.8% (active)
Cc1ccsc1/C=N/NC(=O)Cc1cc(=O)[nH][nH]1	-1.1% (inactive)
Cc1c(Cc2ccccc2)c(=O)oc2cc(OCC(N)=O)ccc12	-0.8% (inactive)
